This note sets out measurements from ChEMBL document CHEMBL1137087, “Discovery of novel 2,8-diazaspiro[4.5]decanes as orally active glycoprotein IIb-IIIa antagonists” (J Med Chem, 2004).

In data set [1] the target is Integrin alpha-IIb/beta-3 (Homo sapiens, UniProt P05106+P08514). The data set is described as follows: Tested for inhibition of the binding of fibrinogen to purified human GPIIb-IIIa in a 96-well format (ELISA assay). The class given is protein-complex assay. In outline: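 Purified GPIIb-IIIa or vitronectin receptor, 0.5 μg/well, coated overnight at 4 °C, BSA-blocked. Compound plus 10 nM biotinylated ligand added in triplicate, 2 h at room temperature, pH 7.4 Tris with CaCl2 and BSA.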
A general note: In an ELISA, binding on a coated surface is turned into a signal by an enzyme label.

Data set [2] in a line: (§1) Area under curve was determined after oral administration in rats. The class given is ADME, organism-based. The arrangement: concentration or dose not given beside the values. Particulars: rat, in vivo. In outline: (§2)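 Sprague Dawley rats instrumented 2 days before, conscious; prodrug in water given orally and free acid in 50% PEG-300 intravenously, 1 mg/kg each, six rats per group. Serial blood sampling on EDTA or citrate; plasma deproteinized with acetonitrile plus internal standard, filtered. AUC, Cmax and t1/2β from mean concentration–time curves; F = oral AUC / iv AUC.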

Data set [3] deals with Mus musculus. The data set is described as follows: Compound was tested for bleeding time in mice at a dose of 100 mg/kg vs DMSO (vehicle). The class given is functional. A digest of the protocol:
(§3)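 Anesthetized female C57/bl mice given an iv tail-vein bolus in 10% DMSO in water (~150 μL); vehicle controls received DMSO. Tail transected 2 mm from the tip and immersed in 37 °C normal saline. Bleeding time recorded to cessation of flow by visual inspection, up to 900 s.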

Data set [4] has as its system Mus musculus. The data set is described as follows: Compound was tested for bleeding time in mice at a dose of 40 mg/kg vs DMSO (vehicle). The class given is functional. A digest of the protocol:
as §3

Data set [5] deals with Mus musculus. The data set is described as follows: Compound was tested for bleeding time in mice at a dose of 10 mg/kg vs DMSO (vehicle). The class given is functional. A digest of the protocol: as §3
Data set [6] has as its system Mus musculus. The data set is described as follows: Compound was tested for bleeding time in mice at a dose of 50 mg/kg vs DMSO (vehicle). The class given is functional. A digest of the protocol: as §3
A short description of data set [7]: Clearance of the drug was measured in cynomolgus. The class given is ADME. Particulars: cercopithecidae, in vivo; read-out: CI. In outline:
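Fasted, chair-restrained cynomolgus monkeys. Active acid given as a 15 min iv infusion in 50% PEG-300 diluted with plasmalyte; prodrug given a week later in water by nasogastric tube to the same animals. EDTA plasma sampled over 0–48 h and assayed by LC/MS/MS. t1/2β taken from the terminal log-linear phase; Vz = dose/(AUCINF·λz); F corrected for molecular weight and dose.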

Data set [8] can be described thus: as §1. Particulars: rat, in vivo. The class given is ADME, organism-based. A digest of the protocol:
as §2

The species entered for a further data set is Canis familiaris. The data set is described as follows: Clearance of the drug was measured in the plasma of dog. The class given is ADME, organism-based, Canis lupus familiaris. Conditions: in vivo. A digest of the protocol:
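Fasted male beagle dogs (n = 4): prodrug at 1 mg/kg orally, active drug intravenously. Plasma drug measured by LC/MS/MS. t1/2β from the linear portion of the log concentration–time curve; Vz = dose/(AUCINF·λz); F corrected for molecular weight and dose differences.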

A short description of data set [9]: Inhibition of Human umbilical vein endothelial cells (HUVEC) adhesion to Vitronectin. The class given is cell-based.
A further data set deals with Integrin alpha-V/beta-3 (Homo sapiens, UniProt P05106+P06756). The data set is described as follows: Inhibition of vitronectin binding to Vitronectin receptor (alpha V beta 3). The class given is protein-complex assay. In outline:
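Purified GPIIb-IIIa or vitronectin receptor, 0.5 μg/well, coated overnight at 4 °C, BSA-blocked. Compound plus 10 nM biotinylated ligand added in triplicate, 2 h at room temperature, pH 7.4 Tris with CaCl2 and BSA. Detected by anti-biotin alkaline phosphatase conjugate, read at 405 nm; BSA-well binding subtracted; IC50 from three experiments.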

Data set [10] can be described thus: Inhibition of Human umbilical vein endothelial cells (HUVEC) adhesion to fibronectin. The class given is cell-based.
Another data set is filed under the species Rattus norvegicus. The data set is described as follows: Bioavailability in rat. Particulars: in vivo. The class given is ADME, organism-based. In outline: as §2
Data set [11] in a line: Inhibition of Human umbilical vein endothelial cells (HUVEC) adhesion to vitronectin. The class given is cell-based.

Where “and” joins values, the source holds several entries; their conditions need not be identical. Equal values may be shown once.

Sequence of Integrin alpha-V/beta-3 (P05106 27-788 limits assumed): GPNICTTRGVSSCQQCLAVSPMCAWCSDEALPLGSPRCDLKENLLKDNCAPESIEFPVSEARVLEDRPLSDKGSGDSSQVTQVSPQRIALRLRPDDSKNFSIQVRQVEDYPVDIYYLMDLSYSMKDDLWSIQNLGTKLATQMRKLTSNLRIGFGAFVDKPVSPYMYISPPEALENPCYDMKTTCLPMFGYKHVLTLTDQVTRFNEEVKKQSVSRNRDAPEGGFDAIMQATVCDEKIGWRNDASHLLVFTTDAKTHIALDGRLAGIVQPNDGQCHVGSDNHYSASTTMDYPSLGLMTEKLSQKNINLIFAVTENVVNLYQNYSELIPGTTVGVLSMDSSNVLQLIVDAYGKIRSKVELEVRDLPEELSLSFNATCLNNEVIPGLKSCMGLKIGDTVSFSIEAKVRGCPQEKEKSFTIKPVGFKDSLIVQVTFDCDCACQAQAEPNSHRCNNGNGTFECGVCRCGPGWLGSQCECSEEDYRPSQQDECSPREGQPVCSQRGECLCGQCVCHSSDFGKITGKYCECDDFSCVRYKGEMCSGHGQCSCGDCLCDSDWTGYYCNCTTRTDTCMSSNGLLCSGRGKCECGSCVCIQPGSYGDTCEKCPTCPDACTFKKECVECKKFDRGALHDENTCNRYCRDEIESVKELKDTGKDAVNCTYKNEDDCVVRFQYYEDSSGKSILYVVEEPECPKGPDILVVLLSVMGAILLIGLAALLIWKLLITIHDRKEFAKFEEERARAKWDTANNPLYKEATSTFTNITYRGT
Sequence of Integrin alpha-V/beta-3 (P06756 31-889 limits assumed): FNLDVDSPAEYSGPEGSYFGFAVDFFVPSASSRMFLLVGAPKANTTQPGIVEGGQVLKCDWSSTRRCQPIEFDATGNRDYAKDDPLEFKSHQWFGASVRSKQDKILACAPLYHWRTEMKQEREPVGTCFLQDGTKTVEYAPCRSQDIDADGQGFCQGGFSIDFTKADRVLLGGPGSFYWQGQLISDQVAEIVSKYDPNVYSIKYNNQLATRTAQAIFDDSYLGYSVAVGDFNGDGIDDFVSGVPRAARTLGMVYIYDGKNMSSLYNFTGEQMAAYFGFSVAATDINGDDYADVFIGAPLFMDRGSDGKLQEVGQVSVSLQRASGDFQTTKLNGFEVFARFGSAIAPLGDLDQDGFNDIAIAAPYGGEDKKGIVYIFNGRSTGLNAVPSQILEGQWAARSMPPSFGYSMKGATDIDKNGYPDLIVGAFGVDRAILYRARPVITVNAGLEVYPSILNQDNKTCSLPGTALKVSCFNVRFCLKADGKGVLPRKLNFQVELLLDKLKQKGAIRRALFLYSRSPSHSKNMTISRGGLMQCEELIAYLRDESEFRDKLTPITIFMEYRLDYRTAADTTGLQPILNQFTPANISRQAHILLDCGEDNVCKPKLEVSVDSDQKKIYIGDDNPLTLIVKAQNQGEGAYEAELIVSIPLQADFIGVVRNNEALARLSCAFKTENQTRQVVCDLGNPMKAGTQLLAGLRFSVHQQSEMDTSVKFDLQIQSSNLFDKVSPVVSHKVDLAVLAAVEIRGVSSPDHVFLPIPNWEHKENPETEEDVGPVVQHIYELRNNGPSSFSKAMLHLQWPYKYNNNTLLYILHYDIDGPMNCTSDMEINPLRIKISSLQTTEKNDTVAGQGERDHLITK
Sequence of Integrin alpha-V/beta-3 (P06756 891-1048 limits assumed): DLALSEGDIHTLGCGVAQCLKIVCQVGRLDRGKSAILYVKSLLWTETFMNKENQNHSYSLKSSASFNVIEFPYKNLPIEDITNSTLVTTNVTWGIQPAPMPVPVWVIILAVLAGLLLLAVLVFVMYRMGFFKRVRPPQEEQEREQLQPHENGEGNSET
Sequence of Integrin alpha-IIb/beta-3 (P05106 27-788 limits assumed): as the sequence (P05106 27-788 limits assumed) above
Sequence of Integrin alpha-IIb/beta-3 (P08514 32-887 limits assumed): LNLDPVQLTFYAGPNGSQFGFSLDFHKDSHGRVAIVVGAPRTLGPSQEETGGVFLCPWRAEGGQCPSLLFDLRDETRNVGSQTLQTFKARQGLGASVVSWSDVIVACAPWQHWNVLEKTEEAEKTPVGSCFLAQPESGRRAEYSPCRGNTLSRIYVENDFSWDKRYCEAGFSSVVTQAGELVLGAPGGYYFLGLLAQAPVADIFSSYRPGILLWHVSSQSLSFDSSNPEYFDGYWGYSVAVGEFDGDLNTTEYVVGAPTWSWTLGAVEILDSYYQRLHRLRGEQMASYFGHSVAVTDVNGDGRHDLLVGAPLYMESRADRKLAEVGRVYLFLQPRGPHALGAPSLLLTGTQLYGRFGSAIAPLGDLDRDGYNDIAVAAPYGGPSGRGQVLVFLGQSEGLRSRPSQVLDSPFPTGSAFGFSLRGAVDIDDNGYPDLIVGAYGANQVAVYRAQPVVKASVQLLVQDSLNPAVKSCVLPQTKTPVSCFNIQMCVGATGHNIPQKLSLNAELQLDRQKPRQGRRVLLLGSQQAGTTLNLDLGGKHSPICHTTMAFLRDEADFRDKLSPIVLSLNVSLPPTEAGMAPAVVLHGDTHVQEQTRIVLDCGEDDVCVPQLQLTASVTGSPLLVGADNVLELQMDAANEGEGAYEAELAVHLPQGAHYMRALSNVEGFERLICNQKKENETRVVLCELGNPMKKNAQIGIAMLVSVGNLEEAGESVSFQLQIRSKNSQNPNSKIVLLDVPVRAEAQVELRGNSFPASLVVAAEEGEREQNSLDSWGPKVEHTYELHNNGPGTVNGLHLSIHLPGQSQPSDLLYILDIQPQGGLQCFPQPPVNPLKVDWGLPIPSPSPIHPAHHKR
Sequence of Integrin alpha-IIb/beta-3 (P08514 891-1039 limits assumed): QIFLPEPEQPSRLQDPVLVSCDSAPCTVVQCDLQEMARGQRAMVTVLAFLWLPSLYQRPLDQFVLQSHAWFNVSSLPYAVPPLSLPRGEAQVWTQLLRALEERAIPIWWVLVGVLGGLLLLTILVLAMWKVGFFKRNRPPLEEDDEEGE

In turn, `Cc1ccc(S(=O)(=O)N[C@@H](CNC(=O)N2CCC3(CC2)C(=O)N(c2ccc(C(=N)N)cc2)C(=O)N3C)C(=O)O)cc1` had an IC50 in [1] of 2 nM.

`N=C(N)c1ccc(N2CC3(CCN(C(=O)CCCC(=O)O)CC3)NC2=O)cc1` came in with an IC50 in data set [1] of 751 nM.

On to `CN1C(=O)N(c2ccc(C(=N)N)cc2)C(=O)C12CCN(C(=O)CCCC(=O)O)CC2`, for which, in data set [1], the IC50 came to 100 nM.

Molecule `CCOC(=O)CCNC(=O)N1CCC2(CC1)CN(c1ccc(C(=N)NO)cc1)C(=O)N2C` displayed an AUC in data set [2] of 24 ng·h/mL.

`N=C(N)c1ccc(N2CC3(CCN(C(=O)CC(=O)O)CC3)CC2=O)cc1` had an IC50 in data set [1] of 25000 nM.

With `NC(=NN1CCOCC1)c1ccc(N2CCC3(CCN(C(=O)CCCC(=O)O)CC3)C2=O)cc1`, the IC50 in data set [1] turned out to be 4180 nM.

In the case of `CN1C(=O)N(c2ccc(C(=N)N)cc2)CC12CCN(C(=O)NCCC(=O)O)CC2`, the IC50 in [1] turned out to be 400 nM.

In turn, `N=C(N)c1ccc(N2C(=O)NC3(CCN(C(=O)CCCC(=O)O)CC3)C2=O)cc1` registered an IC50 in data set [1] of 21 nM.

In data set [1], `CN1C(=O)N(c2ccc(C(=N)N)cc2)CC12CCN(C(=O)CC(CC(=O)O)c1ccccc1)CC2` (centres undefined) gave an IC50 of 20 nM.

`CCCCOC(=O)N[C@@H](CCC(=O)N1CCC2(CC1)CCN(c1ccc(C(=N)NO)cc1)C2=O)C(=O)OCC` yielded an AUC in data set [2] of 184 ng·h/mL.

In turn, `N=C(N)c1ccc(N2C(=O)CC3(CCN(C(=O)CCCC(=O)O)CC3)C2=O)cc1` returned an IC50 in [1] of 430 nM.

For `Cc1noc(C)c1S(=O)(=O)N[C@@H](CCC(=O)N1CCC2(CC1)CCN(c1ccc(C(=N)N)cc1)C2=O)C(=O)O`, the Bleeding time with Mus musculus [3] came to 890.6 s; in the data set with Mus musculus [4], 196.5 s; with Mus musculus [5] it was 96.7 s; in the data set with Mus musculus [6], 562.5 s. This molecule also yielded an IC50 in data set [1] of 5 nM.

For `N=C(N)c1ccc(N2CC3(CCN(C(=O)NCCC(=O)O)CC3)CC2=O)cc1`, in data set [1], the IC50 came out at 350 nM.

On to `CN1C(=O)N(c2ccc(C(=N)N)cc2)CC12CCN(C(=O)CCCC(=O)O)CC2`, for which, in [1], the IC50 came to 1020 nM.

In [1], `N=C(N)c1ccc(N2CC3(CCN(C(=O)CCCC(=O)O)CC3)CC2=O)cc1` displayed an IC50 of 650 nM.

`C[C@H](CC(=O)O)CC(=O)N1CCC2(CC1)CCN(c1ccc(C(=N)N)cc1)C2=O`: in data set [1], the IC50 was 5 nM.

Turning to `CC(C)(COC(=O)N1CCC2(CC1)CC(=O)N(c1ccc(C(=N)N)cc1)C2)C(=O)O`, in [1], the IC50 was found to be 15000 nM.

Take `N=C(N)c1ccc(N2CCC3(CCN(C(=O)CC(CC(=O)O)c4ccccc4)CC3)C2=O)cc1` (centres undefined): the IC50 in [1] was 90 nM.

Molecule `N=C(N)c1ccc(N2CCC3(CCN(CCCCC(=O)O)CC3)C2=O)cc1` had an IC50 in data set [1] of 7800 nM.

`CCOC(=O)CCNC(=O)N1CCC2(CC1)CCN(c1ccc(C(=N)NO)cc1)C2=O`: in data set [7], the clearance is 5.12 mL/min/kg. Besides, the AUC in data set [8] stood at 565 ng·h/mL. This molecule returned a CI in the data set listed under Canis familiaris of 8.43 mL/min/kg.

As to `Cc1noc(C)c1S(=O)(=O)N[C@@H](CCC(=O)N1CCC2(CC1)C(=O)N(c1ccc(C(=N)N)cc1)C(=O)N2C)C(=O)O`, the half-inhibitory concentration (IC50) in data set [1] amounted to 16 nM.

Regarding `CCOC(=O)CCNC(=O)N1CCC2(CC1)CC(=O)N(c1ccc(C(=N)NO)cc1)C2`, the AUC in [2] was 95.6 ng·h/mL.

As for `CCOC(=O)COCC(=O)N1CCC2(CC1)CCN(c1ccc(C(=N)NO)cc1)C2=O`, the clearance in data set [7] stood at 2.7 mL/min/kg. In [2], this molecule returned an AUC of 651 ng·h/mL. Also, the CI in the data set filed under Canis familiaris was 3.28 mL/min/kg.

In data set [1], `CCNC(=N)c1ccc(N2CCC3(CCN(C(=O)CCCC(=O)O)CC3)C2=O)cc1` showed an IC50 of 841 nM.

In turn, `CN1C(=O)N(c2ccc(C(=N)N)cc2)C(=O)C12CCN(C(=O)NC(CC(=O)O)c1ccccc1)CC2` (centres undefined) showed an IC50 in data set [1] of 50 nM.

Take `CN1C(=O)N(c2ccc(C(=N)N)cc2)C(=O)C12CCN(C(=O)CC(CC(=O)O)c1ccccc1)CC2` (centres undefined): the IC50 in data set [1] was 32 nM.

In [1], `CCCCOC(=O)N[C@@H](CCC(=O)N1CCC2(CC1)CC(=O)N(c1ccc(C(=N)N)cc1)C2=O)C(=O)O` registered an IC50 of 30 nM.

`N=C(N)c1ccc(N2CCC3(CCN(C(=O)CC(=O)O)CC3)C2=O)cc1` showed an IC50 in data set [1] of 15800 nM.

For the molecule `N=C(N)c1ccc(N2CCC3(CCN(C(=O)CCCC(=O)O)CC3)C2=O)cc1`, the IC50 in data set [9] was > 50000 nM; on Integrin alpha-V/beta-3 it was > 50000 nM; in data set [1], 4 nM; in data set [10], > 50000 nM.

Take `CCOC(=O)CCNC(=O)N1CCC2(CC1)C(=O)N(c1ccc(C(=N)NO)cc1)C(=O)N2C`: the area under the curve (AUC) in data set [2] worked out at 60 ng·h/mL.

In [2], `CCOC(=O)CC(CC(=O)N1CCC2(CC1)CCN(c1ccc(C(=N)NO)cc1)C2=O)c1ccccc1` (centres undefined) had an AUC of 7.9 ng·h/mL.

Take `CCOC(=O)CCCC(=O)N1CCC2(CC1)CCN(c1ccc(C(=N)NO)cc1)C2=O`: in data set [7], the clearance amounted to 6.51 mL/min/kg. The molecule further displayed an AUC in [2] of 501 ng·h/mL. This molecule also came in with a CI in the data set filed under Canis familiaris of 6.44 mL/min/kg.

As to `C[C@@H](CC(=O)O)CC(=O)N1CCC2(CC1)CCN(c1ccc(C(=N)N)cc1)C2=O`, the IC50 in [1] was 4 nM.

For the molecule `N=C(N)c1ccc(N2C(=O)CC3(CCN(C(=O)NCCC(=O)O)CC3)C2=O)cc1`, the IC50 in [1] was 410 nM.

In data set [1], `N=C(N)c1ccc(N2CC3(CCN(C(=O)CCCCC(=O)O)CC3)CC2=O)cc1` came in with an IC50 of 7300 nM.

`CC(CC(=O)O)NC(=O)N1CCC2(CC1)CCN(c1ccc(C(=N)N)cc1)C2=O` (centres undefined) yielded an IC50 in data set [1] of 4 nM.

Molecule `C[C@H](CC(=O)O)NC(=O)N1CCC2(CC1)CCN(c1ccc(C(=N)N)cc1)C2=O` had an IC50 in data set [1] of 5 nM.

In the case of `CCCCOC(=O)N[C@@H](CCC(=O)N1CCC2(CC1)CCN(c1ccc(C(=N)N)cc1)C2=O)C(=O)O`, the IC50 in data set [1] was 5 nM.

On to `N=C(N)c1ccc(N2CCC3(CCN(C(=O)NCCC(=O)O)CC3)C2=O)cc1`, for which the IC50 on Integrin alpha-V/beta-3 was > 50000 nM; in [1], 4 nM and 3.9 nM.

For the molecule `N=C(N)c1ccc(N2CCC3(CCN(C(=O)COCC(=O)O)CC3)C2=O)cc1`, the IC50 at Integrin alpha-V/beta-3 is > 50000 nM; in data set [1], 17 nM.

For the molecule `CCCCOC(=O)N[C@@H](CCC(=O)N1CCC2(CC1)C(=O)N(c1ccc(C(=N)NO)cc1)C(=O)N2C)C(=O)OCC`, the F result in the data set listed under Rattus norvegicus is “Not detected”.

Molecule `N=C(N)c1ccc(N2CC3(CCN(C(=O)CCC(=O)O)CC3)CC2=O)cc1` registered an IC50 in [1] of 10500 nM.

Molecule `N=C(N)c1ccc(N2CCC3(CCN(C(=O)CCC(=O)O)CC3)C2=O)cc1` returned an IC50 in [1] of 5600 nM.

Regarding `N=C(N)c1ccc(N2C(=O)NC3(CCN(C(=O)NCCC(=O)O)CC3)C2=O)cc1`, the IC50 in [1] is 329 nM.

Regarding `CCOC(=O)CCNC(=O)N[C@H]1CCN(c2ccc(C(=N)N)cc2)C1=O` [ORBOFIBAN], the IC50 in [1] was 2.38 nM.

For `CCOC(=O)COC1CCN(C(=O)[C@H](C)NC(=O)c2ccc(/C(N)=N/O)cc2)CC1` [SIBRAFIBAN], the IC50 in data set [11] is > 50000 nM; at Integrin alpha-V/beta-3, > 50000 nM; in data set [1], 1.14 nM; in data set [10], > 50000 nM.

In general, IC50 refers to the concentration needed to halve the response being measured. In general, AUC refers to concentration integrated over time.
